The values that follow come from ChEMBL document CHEMBL4513216, “Probing the Open Global Health Chemical Diversity Library for Multistage-Active Starting Points for Next-Generation Antimalarials” (ACS Infect Dis, 2020).

The nature of the series: Toxicity liver stage against HepG2, at 10uM. Format: cell-based. The arrangement: test concentration 10 uM, cell line HepG2-A16-CD81EGFP. Conditions: human, HepG2-A16-CD81EGFP cells; read-out: INHIBITION
In short, it runs like this:
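Uninfected HepG2-A16-CD81EGFP cells, 3 × 10^3 per well, 1536-well, plated on prespotted compound at 10 μM final, parasite-free screening media added to match infected plates; puromycin 10 μM positive, DMSO 0.5% negative; run in parallel with 48 h PbLuc assay at 37 °C, 5% CO2; viability by CellTiter-Glo luminescence, normalized to controls.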
As to `CN(CC(=O)N1CCc2[nH]c3ccc(F)cc3c2C1)CC1OCCO1`, the cytotoxicity at 10 µM was determined as 6.19%.
The same measure for `O=C(O)Cn1ccc(=O)c2cc(Cl)ccc21`: -17.1%; for `CN1C(=O)COc2cc(NC(=O)CCc3nc4cccnc4[nH]3)ccc21`: -4.13%; for `Cc1ccc(C(=O)N2CCC3(CCN(Cc4ccccn4)C3=O)C2)cn1` (configuration not stated): -145%.
The same measure for `Cc1c(Cc2ccccc2)c(O)nc2nc(N3CCOCC3)nn12`: 9.76%; for `COC(=O)c1cccc(NS(=O)(=O)c2cnc(NC(C)=O)s2)c1`: 7.21%; for `Cc1cn[nH]c1C1COCCN1C(=O)c1cc(F)ccc1F` (configuration not stated): -0.658%.
Turning to `COCC(=O)N1CCCCC1c1nc(CN(C)C(C)=O)cc(N(C)C)n1` (configuration not stated), the cytotoxicity at 10 µM amounted to 3.37%.
The same measure for `CCCNS(=O)(=O)c1cc2c3c(c1)c(C)cc(=O)n3CCC2`: 3.94%.
Take `Cn1cc(CN2CCOC(c3nccnc3-c3cccc(F)c3)C2)cn1` (configuration not stated): the cytotoxicity at 10 µM came to 8.12%.
The same measure for `O=C(C1CC1)N1CCC(c2nc(O)c3c(n2)CCN(C2CCCC2)C3)C1` (configuration not stated): 4.66%; for `CN1CCC2(CC1)CNC(=O)c1ccccc1O2`: -1.24%; for `O=C(N1CCCC1)N1CCN(c2ccc(Cl)nn2)C(=O)C1`: 7.33%.
To `O=C(O)c1sccc1Oc1ccc(NC(=O)C2CC2)cc1` belongs -4.77%; to `CCC1CCCN(S(=O)(=O)c2cnn(C)c2)C1` (configuration not stated), 12.9%; to `CC(OCC1CC1)C(=O)NCc1cccc(CN2CCN(C)CC2)c1` (configuration not stated), 0.193%.
On to `CS(=O)(=O)CCNC(=O)Nc1sc2ccccc2c1Cl`, for which the cytotoxicity at 10 µM came to 41.7%.
Turning to `CCN(CC1CCOC1)C(=O)CCc1nc(C(C)(C)C)no1` (configuration not stated), the cytotoxicity at 10 µM is -1.26%.
`Cc1cccc(OCC(=O)NS(=O)(=O)Cc2ccccc2)c1`: the cytotoxicity at 10 µM came to 0.224%.
The same measure for `Cc1ccc(N2CCC(NC(C)c3cccs3)CC2)nc1` (configuration not stated): -9.64%.
On to `Cc1nc(CC(=O)NCCNc2nccc(C(F)(F)F)n2)cs1`, for which the cytotoxicity at 10 µM turned out to be 14.3%.
To `CCc1cnc(CN(C)C(=O)Nc2cnc3c(c2)c(C)nn3C)s1` belongs 2.37%; to `Cc1nn(C)c(C)c1C1CCCN1C(=O)c1ccc(C(N)=O)s1` (configuration not stated), -1.52%.
Take `COc1cc(Cl)ccc1C(=O)NCc1n[nH]c(C)n1`: the cytotoxicity at 10 µM is -4.07%.
Regarding `CCc1c(NCc2ccc(F)cc2)cnn1CC(C)C`, the cytotoxicity at 10 µM was 3.66%.
Regarding `O=C(CCc1ccsc1)NCC1CCN(C2CC2)C1` (configuration not stated), the cytotoxicity at 10 µM stood at 2.63%.
To `Cc1nsc(N2CCN(CC(=O)N(C3CC3)C(C)C3CC3)CC2)n1` (configuration not stated) belongs -12.4%; to `O=C(CCc1cccs1)Nc1ccnn1C1CCS(=O)(=O)C1` (configuration not stated), -19.8%.
The same measure for `Cc1c(C(=O)N2CCCOCC2)nnn1-c1cccc2cnccc12`: 11.8%; for `Cc1c(C(=O)N2CC(O)C2)nnn1-c1cccc2cnccc12`: 3.04%; for `CS(=O)(=O)Cc1ccc(Cl)cc1NCc1cccc(F)c1F`: 9.2%.
Turning to `CCc1nc(C(=O)N(CC)CC(=O)Nc2cc(Cl)ccc2C)c[nH]1`, the cytotoxicity at 10 µM is 8.44%.
The same measure for `COC(=O)CCSc1nncn1-c1ccc(OC)nc1`: -2.09%.
To `CCN1CCC(NC(=O)NC2CCOc3ccc(Br)cc32)CC1` (configuration not stated) belongs -1.15%.
Regarding `CCOC(C)c1nc(CN2CCC(NC(C)C)CC2)cs1` (configuration not stated), the cytotoxicity at 10 µM amounted to 1.1%.
Consider `Cc1csc(CNC(=O)NCC(O)c2ccccc2)n1` (configuration not stated), for which the cytotoxicity at 10 µM worked out at 2.26%.
The same measure for `COC(=O)c1ccoc1CN(C)CC(=O)N(C)C`: 3.39%.
To `Cc1ccc(S(=O)(=O)NC(=O)COc2ccc(CC#N)cc2)s1` belongs 2.52%; to `COC(=O)c1cccc(CN(C)Cc2ncnn2C)c1C#N`, -4.23%.
For `c1ccc(Cn2cccn2)c(CNCc2cnc(N3CCCC3)nc2)c1`, the cytotoxicity at 10 µM was -5.34%.
The same measure for `CC(Cn1cccn1)NC(=O)N(C)Cc1cnn(C)c1` (configuration not stated): -5.17%; for `CCN(C(=O)c1cc(C)oc1C)C1CC1`: -5.89%; for `O=C(CN(CC1CCC1)CC(F)(F)F)N1CCOCC1`: -13.1%.
As to `CCCC1c2ccccc2CCN1CCS(C)(=O)=O` (configuration not stated), the cytotoxicity at 10 µM was -0.846%.
For `COc1ccc(C)cc1CN(C)CCCNS(C)(=O)=O`, the cytotoxicity at 10 µM is -43.2%.
`Cn1cc(N2CCC(Nc3ccc4nccnc4n3)C2=O)cn1` (configuration not stated): the cytotoxicity at 10 µM is -2.47%.
On to `COc1cc(N2CCC3(CC2)CN(C)C(=O)CO3)ncn1`, for which the cytotoxicity at 10 µM was determined as 6.5%.
To `Cc1cccc(CN2CCn3cc(CNC(=O)CC4CC4)nc3C2)n1` belongs -73.2%.
As to `O=C(c1cccs1)N1CCc2ncc(Cn3cncn3)n2CC1`, the cytotoxicity at 10 µM was -89.8%.
The same measure for `Cn1cc(CN2CCCC3(CCN(c4cccnc4)C3=O)C2)cn1` (configuration not stated): -74.9%; for `CC(C)NC(=O)C1CN(C(=O)N2CCCC2)CC12CCOCC2` (configuration not stated): 1.08%.
To `CCc1ncc2c(n1)CN(c1nccc(C3CCCC3)n1)C2` belongs -1.16%.
The same measure for `Cc1ccc(CN2C[C@H]3OC(=O)N(Cc4ccccn4)[C@H]3C2)o1`: 4.16%.
`CSCc1noc(CNC(=O)C2CCN(C(=O)C3CC3)CC2)n1`: the cytotoxicity at 10 µM was determined as 11.5%.
The same measure for `Cc1ccc(N2CCCN(CC3CC3)C(C(C)C)C2)nn1` (configuration not stated): 13.3%; for `CCCNc1ncc(C2CC(=O)NCc3nc4ccccn4c32)cn1` (configuration not stated): -3.69%; for `CN1CCCN(C[C@@H]2CN(C(=O)N3CCOCC3)C[C@@H]2CO)CC1`: -7.43%.
To `Cc1cc(NC(C)Cc2cccnc2)n2nccc2n1` (configuration not stated) belongs 3.01%; to `C=C(C)COc1cccc(CN(C)C(C)c2ccncn2)c1` (configuration not stated), -47.6%; to `COc1nccnc1N1CCC2(CC1)[C@H](O)C[C@@H]2OCCN(C)C`, 4.56%.
The same measure for `Cc1ocnc1C(=O)N1CCCC1c1ccc(C(=O)N2CCSCC2)s1` (configuration not stated): -5.37%.
As for `O=C(c1ccc(-c2cccc3c2CCNC3)o1)N1CCCCC1`, the cytotoxicity at 10 µM was 3.67%.
As to `CN1CCCC(CCC(=O)N2CCc3[nH]c(-c4ccccc4)nc3C2)C1` (configuration not stated), the cytotoxicity at 10 µM was -4.13%.
To `CCc1cc(N(C)CCc2c(C)n[nH]c2C)ncn1` belongs -4.45%.
The same measure for `CCC(NC(=O)C1CCN(C(=O)C2CC2)CC1)c1cn2cccnc2n1` (configuration not stated): 0.0482%; for `c1cc(CN2CCCC2)cc(-n2ccnc2-c2ccncc2)c1`: -1.37%; for `Cc1ccccc1C(C(=O)NCCS(C)(=O)=O)N(C)C` (configuration not stated): 11.2%.
The same measure for `COCCNc1cc(-c2ccccc2S(N)(=O)=O)c2cc[nH]c2n1`: 6.68%; for `c1cnn(CCC2CCN(Cc3ccc4[nH]ccc4c3)CC2)c1`: -7.57%; for `CCCOC1CCCN(Cc2nc(-c3cccs3)oc2C)C1` (configuration not stated): -53.1%.
In the case of `O=C(N[C@@H]1CCN(C(=O)c2ccc(F)cc2Cl)C[C@H]1O)c1ccccn1`, the cytotoxicity at 10 µM was -0.0395%.
The same measure for `CCCc1cc(NCc2nc(COC)no2)n2nccc2n1`: -0.916%.
To `COC(=O)c1ccc(CNC(=O)Cc2csc(C(C)=O)c2)cc1` belongs 5.03%; to `CCOc1ccccc1CN(CC)Cc1ccc(S(C)(=O)=O)cc1`, -4.6%.
The same measure for `O=C(NCc1ccoc1)c1ccc(C2CCCN2CC2CCOCC2)s1` (configuration not stated): 6.7%; for `CS(=O)(=O)N1CCCn2nc(CNc3cc(C#N)ccn3)cc2C1`: -8.5%.
As to `CCc1cc(N[C@H]2CCC[C@H]2CO)n2nccc2n1`, the cytotoxicity at 10 µM was -10.1%.
Turning to `Cc1cc(C(F)(F)F)cc(=O)n1Cc1nc(C(C)C)no1`, the cytotoxicity at 10 µM is 0.9%.
To `CCN(Cc1ccc(S(C)(=O)=O)cc1)Cc1nc(COC)no1` belongs -10.8%; to `CC(C)n1ccnc1C1CCN(C(=O)c2ccc(SCCO)cc2)CC1`, -0.232%; to `Cc1ccc(CC(=O)N2CCCC(c3ccn[nH]3)C2)cn1` (configuration not stated), 0.691%.
The same measure for `CNc1nc(CNC(=O)Nc2ccc([S+](C)[O-])c(F)c2)cs1` (configuration not stated): -12.2%.
Regarding `CC(C)c1nc(C2CCCN2C(=O)c2ccc(C#N)cn2)no1` (configuration not stated), the cytotoxicity at 10 µM was -3.19%.
The same measure for `Cc1nccn1C1CCCN(C(=O)COCC2CC2)C1` (configuration not stated): -11.7%; for `O=C(c1cccnc1N1CCCCC1)N1CCCC(n2ccnc2)C1` (configuration not stated): -14.4%.
To `Cc1ccc(C)c(CNC(=O)NC(C)(C(=O)O)c2ccco2)c1` (configuration not stated) belongs -10.8%; to `CN(Cc1cccc(F)c1)C1CCN(CCc2ccccn2)CC1`, -5.38%.
The same measure for `CC(=O)NC1CCCN(C(=O)NCc2cccnc2N(C)C)C1` (configuration not stated): -1.97%.
Take `Cc1nc(C)n(CC2CN(c3ncnc4[nH]ccc34)CCO2)n1` (configuration not stated): the cytotoxicity at 10 µM was found to be 0.433%.
To `Cc1ccc(-c2nc(CN3CCc4nn(C)c(=O)cc4C3)no2)cc1` belongs -8.38%; to `CC(C)c1nc(C2CCCN(C(=O)c3ccc4nccn4c3)C2)no1` (configuration not stated), -0.0722%.
To `Cc1ccc(CN2CCCC3(CCN(S(C)(=O)=O)C3)C2)o1` (configuration not stated) belongs 2.21%; to `COCCNC(=O)[C@H]1C[C@@H]2CCN(CCc3ccccc3)C[C@@H]2O1`, -74.5%.
The same measure for `Cc1ccc(N2CCO[C@H]3CN(Cc4ccncc4)C[C@H]32)nn1`: 1.23%.
As for `Cn1cc(CN2CC[C@@H]3[C@@H]2CCN3C(=O)Cc2cccc(F)c2)cn1`, the cytotoxicity at 10 µM was -80%.
To `CN(Cc1cn2c(n1)CN(c1ncc(F)cn1)CC2)Cc1ccco1` belongs 3.96%; to `O=C(c1ccncc1F)N1C[C@@H]2CC[C@H]1CN(Cc1cccnc1)C2`, 3.01%.
